KDM4C inh: blocks human GASC-1 (KDM4C) demethylase activity | actives 0.15% (n = 96,000) | Q9H3R0 | inhibition, % at 12.5 µM | GST-KDM4C 2-372, H3K9me3 peptide, LANCE TR-FRET;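 active = mean replicate inhibition above about 25%, with at least 55% of replicates also reaching it, limit read from the data, passing the limit was not always enough; inconclusive = only one of those two conditions met; inactive = neither condition met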
Target sequence (Q9H3R0 2-372 limits assumed): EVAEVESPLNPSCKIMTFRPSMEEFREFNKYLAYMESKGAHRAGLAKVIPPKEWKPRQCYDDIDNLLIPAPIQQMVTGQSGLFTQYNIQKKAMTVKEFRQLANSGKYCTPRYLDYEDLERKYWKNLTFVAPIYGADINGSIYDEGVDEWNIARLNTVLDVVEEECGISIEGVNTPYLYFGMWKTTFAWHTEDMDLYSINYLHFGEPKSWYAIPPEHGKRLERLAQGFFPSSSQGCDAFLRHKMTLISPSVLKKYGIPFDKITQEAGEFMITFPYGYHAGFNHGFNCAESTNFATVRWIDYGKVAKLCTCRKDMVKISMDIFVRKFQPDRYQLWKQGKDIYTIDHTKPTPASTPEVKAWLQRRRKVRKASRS
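Compound: one test concentration per compound; Material: GST-GASC-1 enzyme fragment 2-372; Amount: GASC-1 enzyme at 10 nM final in reaction; Also added: H3K9me3 peptide substrate, Fe(II), 2-oxoglutarate; Technique: LANCE TR-FRET; Times: 30 min demethylation and 1 h detection at room temperature.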
IDH1 mut inh: inhibitors of human IDH1 R132H; IDH1 R132H reductase, diaphorase/resazurin fluorescence, 60 min; inhibition, % at 10 µM; actives 0.18% (n = 70,000); AID 624101; in the data active = inhibition above about 34%; inconclusive = no clear call, values can overlap the other calls; inactive = below about 11%;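 also: 0% = DMSO and 100% = no enzyme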
T cruzi growth-1: T. cruzi proliferation inhibition; T. cruzi beta-gal in NIH3T3, GalScreen luminescence, 90 h; inhibition, % at 8.34 µM; actives 5.9% (n = 77,000); AID 624255;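 active = mean inhibition above about 93%, with at least 55% of replicates each passing it, limit read from the data, passing the limit was not always enough; inconclusive = only one of those two conditions holds; inactive = neither condition holds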
T cruzi growth-2: Trypanosoma cruzi proliferation inhibition; inhibition, % at 8.35 µM; shares compounds with T cruzi growth-1; actives 72% (n = 5,600); T. cruzi beta-gal in NIH3T3, GalScreen luminescence, 90 h;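 active = mean replicate inhibition above about 95% and at least 55% of replicates individually reaching it, limit read from the data; inconclusive = only one of the two criteria is met; inactive = neither criterion is met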
T cruzi growth-3: blocks T. cruzi growth in NIH3T3 host cells | shares compounds with T cruzi growth-1 | T. cruzi beta-gal in NIH3T3, GalScreen luminescence, 90 h | inhibition, % at 2.09 µM | actives 21% (n = 5,600) | AID 651740;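 active = mean inhibition above about 95%, with at least 55% of replicates also reaching it, limit read from the data; inconclusive = meets just one of the two conditions; inactive = meets neither condition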;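 also: plate controls were neutral control median for no effect and positive control median for full effect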
NIH3T3 tox: kills mouse NIH/3T3 fibroblasts; NIH/3T3 viability, CellTiter-Glo ATP luminescence, 90 h; actives 14% (n = 5,600); shares compounds with T cruzi growth-1; cytotoxicity (signal decrease), % at 8.35 µM;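 active = mean signal decrease across replicates above about 35% based on untreated-well scatter, with enough replicates individually passing, limit read from the data; inconclusive = no rule stated though some were filed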;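 also: 0% = median of neutral control wells and 100% = median of positive control wells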
3T3 cytotox 2: cytotoxicity in mouse NIH/3T3 fibroblasts; shares compounds with T cruzi growth-1; NIH/3T3 viability, CellTiter-Glo ATP luminescence, 90 h; inhibition, % at 24.9 µM; actives 56% (n = 5,600);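 active = mean loss of cell viability signal at or above a set limit, and enough replicates individually reaching it; inconclusive = meets only the mean limit or only the replicate share; inactive = meets neither condition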;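 also: 0% = median of neutral control wells and 100% = median of positive control wells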
* marks the source's active call; other numbers are inactive results; ? = inconclusive; . = no result given. Shown is part of a subset that was picked to be rich in hits.

SMILES	KDM4C inh	IDH1 mut inh	T cruzi growth-1	T cruzi growth-2	T cruzi growth-3	NIH3T3 tox	3T3 cytotox 2
Cc1ccc(-c2nnc(SCC(=O)Nc3c(Cl)cc(Cl)cc3Cl)n2C)cc1	.	-0.4	.	.	.	.	.
C[C@H]1CN([C@@H](C)CO)C(=O)c2cc(NC(=O)C3CCCCC3)ccc2O[C@H]1CN(C)Cc1ccc(-c2ccccc2)cc1	0.2	0.8	47.0	.	.	.	.
COc1ccc(S(=O)(=O)N(C)C[C@@H]2Oc3cc(C#CC4CC4)ccc3S(=O)(=O)N([C@H](C)CO)C[C@@H]2C)cc1	-0.1	-1.5	109.0*	104.3*	84.7	11.8	25.3*
O=C(C[C@@H]1C[C@@H]2c3cc(NS(=O)(=O)c4ccc(F)cc4)ccc3O[C@@H]2[C@@H](CO)O1)NCc1ccc(Oc2ccccc2)cc1	0.2	-0.2	18.1	.	.	.	.
CCc1cnc(N2[C@@H](C#N)[C@H](c3ccc(C4=CCCCC4)cc3)[C@@H]2CO)s1	-1.2	.	88.0	.	.	.	.
C[C@H]1CCCCO[C@H](CN(C)S(=O)(=O)c2ccccc2)[C@@H](C)CN([C@@H](C)CO)C(=O)c2cc(NC(=O)Nc3ccc(F)cc3)ccc2O1	-1.7	.	106.4*	110.0*	62.0	11.2	0.7
Cc1ccc(CN(CC(N)=O)S(=O)(=O)c2ccc(Cl)cc2)cc1	.	-0.9	.	.	.	.	.
O=C(NCc1c(OC(=O)c2cccc([N+](=O)[O-])c2)ccc2ccccc12)c1ccccc1	.	0.2	.	.	.	.	.
Cc1cc(I)cc(C)c1NC(=O)CSc1nnnn1-c1ccccc1	.	-0.2	.	.	.	.	.
C[C@H](CO)N1C[C@H](C)[C@H](CN(C)S(=O)(=O)c2ccc(Cl)cc2)Oc2c(NC(=O)CCCCCC(=O)Nc3ccccc3N)cccc2C1=O	-1.7	.	106.2*	113.7*	76.5	20.8	7.9
C[C@@H]1CN([C@@H](C)CO)C(=O)c2cc(NC(=O)Nc3ccc(F)cc3)ccc2O[C@@H](C)CCCCO[C@H]1CN(C)Cc1ccc(Cl)c(Cl)c1	-2.6	0.1	103.2*	93.7	110.2*	44.1*	15.3
CN(C)CCCCCCNC(=O)[C@@H]1C[C@@H]2C(=O)N3CCC[C@H]3C(=O)N2[C@@H]1c1ccc(O)cc1	.	0.3	.	.	.	.	.
C[C@H]1CN([C@@H](C)CO)S(=O)(=O)c2ccc(C3=CCCCC3)cc2O[C@@H]1CN(C)Cc1cncnc1	2.5	1.8	102.4*	101.8*	62.8	55.0*	69.2*
CO[C@@H](CN(C)S(=O)(=O)c1ccc(F)cc1)[C@@H](C)CN([C@@H](C)CO)S(=O)(=O)c1cccc(Cl)c1	-0.2	0.2	108.9*	82.1	10.8	25.7	52.9*
O=C(c1ccccc1F)N1CC[C@@H]2[C@H]1c1cc(-c3ccc(F)cc3)ccc1N[C@@H]2CO	-0.9	.	93.5	.	.	.	.
COc1cccc(S(=O)(=O)N(C)C[C@H]2OCc3ccccc3-c3ccccc3C(=O)N([C@H](C)CO)C[C@H]2C)c1	-0.4	-9.6	58.9	.	.	.	.
CN(C)CC#Cc1ccc([C@H]2[C@H](CO)N3CCCCN(C(=O)NC4CCCC4)C[C@@H]23)cc1	4.4	.	31.9	.	.	.	.
C[C@H](CO)N1C[C@H](C)[C@@H](CN(C)Cc2ccc3c(c2)OCO3)Oc2ccc(NS(=O)(=O)c3ccc(Cl)cc3)cc2CC1=O	0.6	0.3	89.4	.	.	.	.
C[C@H](CO)N1C[C@H](C)[C@@H](CN(C)Cc2ccc(Cl)c(Cl)c2)Oc2ccc(NC(=O)Cc3cn(C)c4ccccc34)cc2C1=O	-0.6	3.2	80.0	.	.	.	.
C[C@H](CO)N1C[C@H](C)[C@@H](CN(C)C(=O)c2ccccc2)OCCCC[C@H](C)Oc2ccc(NC(=O)Nc3ccc(C(F)(F)F)cc3)cc2C1=O	0.6	.	-56.3	.	.	.	.
C[C@@H]1CCCCO[C@H](CN(C)Cc2ccc(Cl)c(Cl)c2)[C@H](C)CN([C@@H](C)CO)C(=O)c2cc(NC(=O)Nc3ccc4c(c3)OCO4)ccc2O1	-1.7	1.3	100.7*	96.3*	117.2*	19.2	-0.6
C[C@@H]1CN([C@H](C)CO)C(=O)c2cc(C#Cc3cccnc3)cnc2O[C@H]1CN(C)S(=O)(=O)c1ccccc1F	2.9	.	56.8	.	.	.	.
N#C[C@H]1[C@@H](c2ccc(C#Cc3ccc(F)cc3)cc2)[C@H](CO)N1C(=O)Nc1ccc(F)cc1	-1.4	.	88.1	.	.	.	.
C[C@@H]1CN([C@H](C)CO)C(=O)c2cc(-c3ccccc3)cnc2O[C@H]1CN(C)C	3.5	1.7	?	100.0*	-25.6	4.7	20.4
COc1ccc(NC(=O)N(C)C[C@H]2Oc3cc(-c4ccc(C)cc4)ccc3S(=O)(=O)N([C@@H](C)CO)C[C@@H]2C)cc1	-0.7	0.3	126.2*	107.2*	59.6	-8.5	37.1*
SMILES	KDM4C inh	IDH1 mut inh	T cruzi growth-1	T cruzi growth-2	T cruzi growth-3	NIH3T3 tox	3T3 cytotox 2
CCc1cc(=O)oc2cc(OCc3cc(C(=O)OC)oc3C)ccc12	.	0.4	.	.	.	.	.
C[C@@H]1CCCCO[C@@H](CN(C)C(=O)Nc2ccccc2)[C@H](C)CN([C@@H](C)CO)C(=O)c2cc(NC(=O)Nc3ccccc3)ccc2O1	-0.6	0.2	?	88.6	40.4	-37.6	-6.8
O=C(Nc1cc(F)ccc1F)N1CCCCN2[C@H](CO)[C@@H](c3ccc(-c4cccnc4)cc3)[C@H]2C1	-0.6	.	60.9	.	.	.	.
Cc1ccc(NC(=O)CSc2nnnn2C)c(C)c1	.	0.2	.	.	.	.	.
C[C@H](CO)N1C[C@H](C)[C@@H](CN(C)S(=O)(=O)c2cccs2)Oc2ccc(NC(=O)Cc3ccccc3)cc2CC1=O	-0.1	-1.2	8.4	.	.	.	.
C[C@@H]1CN([C@H](C)CO)S(=O)(=O)c2ccc(C#Cc3ccccc3)cc2O[C@H]1CN(C)S(=O)(=O)c1ccccc1F	-2.1	0.3	129.0*	97.9*	44.9	7.5	?
COc1ccc([C@H]2Oc3cc(O)cc(O)c3C(=O)[C@@H]2O)cc1	.	0.5	.	.	.	.	.
Cc1ccccc1S(=O)(=O)N1[C@H](C#N)[C@@H](c2ccc(-c3ccccc3)cc2)[C@@H]1CO	0.4	.	66.6	.	.	.	.
O=C(c1ccc(F)cc1)N1CCCCN2[C@@H](CO)[C@@H](c3ccc(/C=C/c4ccccc4)cc3)[C@@H]2C1	-0.7	.	112.4*	98.0*	62.6	87.6*	103.8*
C[C@H]1CCCCO[C@@H](CN(C)C(=O)Nc2ccccc2)[C@@H](C)CN([C@@H](C)CO)C(=O)c2cc(NC(=O)Nc3ccc4c(c3)OCO4)ccc2O1	0.7	0.5	122.7*	113.4*	59.5	8.0	-2.5
COc1cc(OC)c(NC(=O)CSc2ccccn2)cc1Cl	.	0.0	.	.	.	.	.
CCn1c(SCC(=O)Nc2ccccc2OC)nnc1-c1ccc(Br)cc1	.	0.1	.	.	.	.	.
Cc1ccc(S(=O)(=O)NCCSc2ncc(-c3ccc([N+](=O)[O-])cc3)[nH]2)cc1	.	0.1	.	.	.	.	.
Cc1nn(C)c(C)c1/C=C/C(=O)C(C)(C)C	.	-1.1	.	.	.	.	.

Compound activity deposited in PubChem BioAssay by Broad Institute.
